SDO1 yeast rescue – growth rescue of sdo1-depleted yeast, primary screen, S. cerevisiae, bone marrow failure model | S. cerevisiae sdo1-depleted JHY4D growth rescue, OD600 30 h; stronger effect = higher value; pdr5 snq2 efflux-pump mutant strain | z-score at 10 µM | 0.21% of 140,000 active;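 active means z-score above 3 at both the 24 hr and the 30 hr optical density reads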
RAM inhibit – inhibitors of the yeast RAM network, primary screen, dse1pr::URA3 reporter, 5-FOA selection. inhibition, % at 50 µM. S. cerevisiae dse1pr::URA3 reporter, 5-FOA growth OD615, 2 d; analog-sensitive cbk1-as2 kinase mutant strain. 1.8% of 190,000 active;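 active means inhibition above a set limit, 3 SD over mean compound inhibition, cut at about 8.4% in these data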;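 further: inhibition rescues growth on 5-FOA so higher OD means more RAM inhibition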
Yeast life ext – compounds extending yeast replicative lifespan, primary screen, S. cerevisiae, OD615; S. cerevisiae growth with nicotinamide; deaD strain in restrictive glucose medium; inhibition of the nicotinamide effect, % at 10 µM; 0.68% of 130,000 active; AID 775, 2007;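 active means inhibition above a set limit, placed 3 SD over the median of all compounds, cut at about 26% in these data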
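Material: Modified budding yeast, DeaD strain | Medium: Restrictive glucose medium | Probe or stimulus: 1.5 mM nicotinamide | Dosing: Single dose 10 µM compound, 0.25% DMSO | Times: 48 h at 30 °C | Technique: OD615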
Yeast growth inh – growth inhibitors of yeast BB579 in restrictive medium, primary screen, yeast lifespan-shortening project, S. cerevisiae; inhibition, % at 10 µM; 0.51% of 140,000 active; OD615, 48 h; AID 804, 2007;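 active means inhibition above a set limit, 3 SD over the mean compound inhibition, cut at about 44% in these data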
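Detection: OD615 turbidity measurement; Material: Saccharomyces cerevisiae DeaD strain BB579, replicative lifespan model yeast; Timing: 48 h exposure, 30 °C; Doses: single 10 µM dose; Medium: CSMM-D restrictive synthetic medium containing dextrose (glucose); Controls: amphotericin B at 10 µg/mL as positive control.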
Each line names hits and unclear results; the compound was inactive in the other large screens. An excerpt weighted towards active compounds, which were near 2.7% of everything screened.

Cc1cc(/C=C2\C(=O)NC(=O)N(c3cccc(Br)c3)C2=O)c(C)n1C	none
Nc1nonc1C(=O)N/N=C/c1ccc([N+](=O)[O-])o1	none (no result: SDO1 yeast rescue, Yeast life ext, Yeast growth inh)
Cc1ccc(-c2nc3ccc(Cl)cc3n2OC(=O)N(C)C)cc1	Yeast life ext 92
CS(=O)(=O)N1CCN(C(=N)N[N+](=O)[O-])CC1	none (no result: SDO1 yeast rescue, Yeast life ext, Yeast growth inh)
Cn1cccc1/C=C1\C(=O)NC(=O)N(CCC2=CCCCC2)C1=O	none
O=C1C=Cc2ccccc2C1=O	Yeast life ext 31
O=c1[nH]c(O)c(N=Nc2ccc([N+](=O)[O-])cc2)c(=O)[nH]1	none (no result: SDO1 yeast rescue, Yeast life ext, Yeast growth inh)
Cc1ccn2nc(S(=O)(=O)Nc3c(F)cccc3F)nc2n1	none
Oc1c(Br)cc(Br)cc1CN1CCN(Cc2ccccc2)CC1	none
Cc1ccc(/C=C2\C(=O)NC(=S)N(c3ccccc3F)C2=O)s1	Yeast life ext 41, Yeast growth inh 55
Clc1ccc(COC(Cn2ccnc2)c2ccc(Cl)cc2Cl)c(Cl)c1 (centres undefined)	Yeast growth inh 100
CCC(=O)c1ccc(OC(=O)N(C)c2ccccc2)cc1	none (no result: SDO1 yeast rescue, Yeast life ext, Yeast growth inh)
CC(C)CCn1c(=O)c(C(=O)Nc2ccccc2S(N)(=O)=O)c(O)c2ccccc21	none
Cc1ccc(OCC(=O)Nc2ccc(Cl)cc2C(=O)c2ccccc2)cc1	RAM inhibit 9.4
Cc1cc(C)cc(-n2c(C)cc(/C=C3\C(=O)NC(=O)N(C)C3=O)c2C)c1	none
CP(=O)(Nc1ccccc1)C(Cl)(Cl)Cl (centres undefined)	none (no result: SDO1 yeast rescue, Yeast life ext, Yeast growth inh)
CCCCn1c(=O)c(C(=O)Nc2cnccn2)c(O)c2ccccc21	Yeast life ext 80
Cc1nccn1Cc1ccc(Cl)nc1	none (no result: SDO1 yeast rescue, Yeast life ext, Yeast growth inh)
Cc1cc(C)cc(N2C(=O)NC(=O)/C(=C\c3cccn3-c3ccc(Cl)cc3)C2=O)c1	none
Cc1c(C(c2ccc(Br)cc2)c2c(O)c3ccccc3oc2=O)c(=O)n(-c2ccccc2)n1C (centres undefined)	RAM inhibit 10 (no result: SDO1 yeast rescue, Yeast life ext, Yeast growth inh)
CCN(CC)P(=O)(NC(=O)c1cccn1C)N(CC)CC	none (no result: SDO1 yeast rescue, Yeast life ext, Yeast growth inh)
CCn1nc(-c2cccs2)nc2c(=O)n(C)c(=O)nc1-2	Yeast growth inh 100
O=C1NC(=O)N(c2ccccc2)C(=O)/C1=C/c1ccc(Sc2ccccc2)o1	Yeast life ext 32
CC(C)N1C(=O)/C(=C/C=C/c2ccco2)C(=O)N(Cc2ccco2)C1=O	none
Oc1c(Br)cc(Br)cc1Oc1ccc(Br)cc1Br	Yeast growth inh 83
Brc1ccc2c(c1)C(OC1CN3CCC1CC3)c1ccccc1CS2 (centres undefined)	none
CC(=O)c1ccc2c(c1)C1C(Cl)C(Sc3ccccc3[N+](=O)[O-])CC1C(C(=O)O)N2 (centres undefined)	RAM inhibit 11
Fc1ccc(C2=CCN(C(c3ccc(Cl)cc3)c3nnnn3Cc3ccccc3)CC2)cc1 (centres undefined)	none
CCn1nc(/C=C/c2ccccc2)nc2c(=O)n(C)c(=O)nc1-2	none (no result: SDO1 yeast rescue, Yeast life ext, Yeast growth inh)
O=C(N/N=C/c1c(O)n(CCc2ccccc2)c(=O)[nH]c1=O)c1ccncc1	none
Cc1cc(/C=C2\C(=O)NC(=O)N(c3ccc(Br)cc3)C2=O)c(C)n1C	RAM inhibit 11 (no result: SDO1 yeast rescue, Yeast life ext, Yeast growth inh)
CN(C)C(=O)Oc1ccc(-c2cn3cc(Cl)ccc3n2)cc1	none
C[C@]12CC[C@@H](O)C[C@@H]1CC[C@@H]1[C@@H]2CC[C@]2(C)[C@@H](O)CC[C@@H]12	Yeast life ext 29
O=C1/C(=C\c2ccc([N+](=O)[O-])cc2)N2CCC1CC2	Yeast life ext 35
CCN1CCN(S(=O)(=O)c2cnc(Cl)c(Br)c2)CC1	none
Nc1cc(Cl)c2nonc2c1[N+](=O)[O-]	Yeast life ext 37
O=C(c1ccc(Cl)cc1)C1CCCN(Cc2ccc3nonc3c2)C1 (centres undefined)	none (no result: SDO1 yeast rescue, Yeast life ext, Yeast growth inh)
COC(=O)C(O)(c1ccc(NC(=S)NC(=O)c2ccc(Cl)cc2Cl)c(C)c1)C(F)(F)F (centres undefined)	RAM inhibit 9.3
O=C(N/N=C/c1c(O)n(CCc2ccc(F)cc2)c(=O)[nH]c1=O)c1ccncc1	RAM inhibit 8.6 (no result: SDO1 yeast rescue, Yeast life ext, Yeast growth inh)
O=C(c1ccccc1F)c1cn(Cc2ccccc2)c2ccccc12	RAM inhibit 11
CSc1ccc(C(c2c(O)c3ccccc3oc2=O)c2c(C)n(C)n(-c3ccccc3)c2=O)cc1 (centres undefined)	none (no result: SDO1 yeast rescue, Yeast life ext, Yeast growth inh)
CC(C)CC(=O)NC(Oc1ccc(Cl)cc1)C(Cl)(Cl)Cl (centres undefined)	none
CCOc1ccc2oc(C(=O)NN3C(C)CCCC3C)c(C)c2c1 (centres undefined)	none (no result: SDO1 yeast rescue, Yeast life ext, Yeast growth inh)
Cc1cc(C)cc(N2C(=O)NC(=O)/C(=C\c3cccn3-c3ccccc3)C2=O)c1	RAM inhibit 9.8
O=P(NCc1ccccc1)(Oc1ccccc1)Oc1ccccc1	Yeast life ext 27
C=CCN1C(=O)/C(=C/c2cccs2)C(=O)NC1=S	Yeast growth inh 75
O=C(Nc1ccc(F)cc1F)c1cccnc1Oc1cccc(C(F)(F)F)c1	Yeast life ext 36
CN1CCC2(CC1)C(C#N)=C(N)NC(S)=C2C#N	Yeast life ext 40
CCCCn1c(NS(=O)(=O)c2ccc(C)cc2)c(C(=O)OCC)c2nc3ccccc3nc21	Yeast life ext 93
CC(C)(C)C(O)C(Oc1ccc(Cl)cc1)n1cncn1 (centres undefined)	Yeast growth inh 91
Cc1oc(-c2ccc(F)cc2F)nc1CN1C[C@@H]2C[C@@H](C1)c1cccc(=O)n1C2	none (no result: SDO1 yeast rescue, Yeast life ext, Yeast growth inh)
O=C1NC(=O)N(CCC2=CCCCC2)C(=O)/C1=C\c1cccs1	Yeast life ext 63
Cc1ccc(/C=C2/C(=O)NC(=O)N(CCc3ccc(F)cc3)C2=O)o1	Yeast life ext 32
Cc1c(C(c2ccc(Cl)cc2Cl)c2c(O)c3ccccc3oc2=O)c(=O)n(-c2ccccc2)n1C (centres undefined)	none (no result: SDO1 yeast rescue, Yeast life ext, Yeast growth inh)
O=C1NC(=O)C(CCc2ccncc2)(CCc2ccncc2)C(=O)N1Cc1ccccc1	none (no result: SDO1 yeast rescue, Yeast life ext, Yeast growth inh)
Fc1ccc(Cn2nnnc2C(c2ccc(Cl)cc2)N2CC=C(c3ccc(F)cc3)CC2)cc1 (centres undefined)	RAM inhibit 10
CCN1C(=O)C(=C/C=C/c2ccco2)C(=O)N(CC)C1=S	Yeast life ext 34
O=C1NC(=O)N(c2cccc(Cl)c2)C(=O)/C1=C\c1ccc(Sc2nc3ccccc3[nH]2)o1	none
O=C1NC(=S)N(Cc2ccco2)C(=O)/C1=C\c1cccs1	none (no result: SDO1 yeast rescue, Yeast life ext, Yeast growth inh)
CN1CCN(c2ncc(C=O)s2)CC1	none (no result: SDO1 yeast rescue, Yeast life ext, Yeast growth inh)
COc1cc(/C=C/[N+](=O)[O-])ccc1O	Yeast life ext 35
Cc1nn(Cc2ccc(Cl)cc2Cl)c(Cl)c1C(=O)Nc1ccc(OC(F)F)cc1	none
Cc1ccc(N(C)C(=O)Oc2ccc(C(=O)c3ccc(Cl)cc3)cc2)cc1	Yeast life ext 82
N#CC1=C(N)Oc2cc(O)ccc2C1c1ccc2c(c1)OCO2 (centres undefined)	none (no result: SDO1 yeast rescue, Yeast life ext, Yeast growth inh)
Cc1ccnc(-n2c(C)cc(C=C3C(=O)N(C)C(=S)N(C)C3=O)c2C)c1	Yeast life ext 30

Bioassay records from PubChem.
